These results are taken from ChEMBL document CHEMBL1121739, “Inhibition of human acrosin by monosaccharides and related compounds: structure-activity relationships” (J Med Chem, 1981).

Structures are written as SMILES.

Chain of Acrosin (Homo sapiens) (P10323 20-42 limits assumed): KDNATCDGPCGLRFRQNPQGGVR
Chain of Acrosin (Homo sapiens) (P10323 43-343 limits assumed): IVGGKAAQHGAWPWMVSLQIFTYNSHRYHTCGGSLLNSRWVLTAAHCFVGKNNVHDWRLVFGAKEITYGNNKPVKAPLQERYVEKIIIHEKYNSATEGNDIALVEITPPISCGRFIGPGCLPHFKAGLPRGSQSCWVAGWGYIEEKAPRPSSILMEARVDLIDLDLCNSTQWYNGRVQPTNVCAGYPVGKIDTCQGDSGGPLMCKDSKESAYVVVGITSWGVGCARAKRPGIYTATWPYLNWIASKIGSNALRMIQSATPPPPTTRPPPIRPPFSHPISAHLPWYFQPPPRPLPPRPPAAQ

One assay deals with Acrosin (Homo sapiens) (UniProt P10323). In words: Compound was tested for inhibition of Human acrosin by aldohexoses. Further details: concentration or dose not given beside the values. Particulars: concentration not given here. In short, it runs like this:
(§1)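 Purified human α-acrosin (acetic acid extract of frozen sperm, then Sephadex G-150 and CM-cellulose). Sugar at 200 mM was preincubated with enzyme for 5 min at ambient temperature in 50 mM sodium phosphate, pH 7.5. The reaction was started with 5×10^-5 M BAEE or 3×10^-4 M BAPA and followed at 253 nm. Results are % inhibition of the no-inhibitor control rate, as mean ± SE.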
With `OC[C@H]1O[C@@H](O)[C@H](O)[C@@H](O)[C@H]1O` (stereo in doubt; form 2), the inhibition came out at 12%.
On the same count and under the same terms, the value for `OC[C@H]1OC(O)[C@H](O)[C@H](O)[C@H]1O` (some centres undefined) was 0%; that for `C[C@H](O)[C@@H](O)[C@@H](O)[C@H](O)C=O` was 20%.
On the same count and under the same terms, in the case of `OC[C@@H]1OC(O)[C@@H](O)[C@H](O)[C@H]1O` (some centres undefined) it was 0%; in that of `OC[C@H]1O[C@@H](O)[C@H](O)[C@@H](O)[C@H]1O` (stereo in doubt; form 1), 34%; in that of `OC[C@H]1OC(O)[C@H](O)[C@@H](O)[C@@H]1O` (some centres undefined), 28%.
Same read-out and setting: in the case of `OC[C@H]1OC(O)[C@@H](O)[C@@H](O)[C@@H]1O` (some centres undefined) it was 60%; in that of `C[C@H]1OC(O)[C@H](O)[C@@H](O)[C@H]1O` (some centres undefined), 62%.

The next assay has the same target. In words: Compound was tested for inhibition of Human acrosin by aldopentoses. Further details: concentration or dose not given beside the values. The settings on record: concentration not given here. In short, it runs like this: as §1
In turn, `OC1OC[C@@H](O)[C@@H](O)[C@@H]1O` (some centres undefined) returned an inhibition of 50%.
Still for that read-out and setting: the value for `OC1OC[C@H](O)[C@@H](O)[C@@H]1O` (some centres undefined) was 40%; that for `OC1OC[C@H](O)[C@H](O)[C@H]1O` (some centres undefined) was 65%; that for `O[C@@H]1[C@H](O)[C@@H](O)OC[C@H]1O` (stereo in doubt; form 1) was 50%.
On the same count and under the same terms, the value for `O[C@@H]1[C@H](O)[C@@H](O)OC[C@H]1O` (stereo in doubt; form 2) was 35%; that for `O=C[C@H](O)[C@@H](O)[C@H](O)CO` was 37%.
`OC[C@H]1O[C@H](O)[C@H](O)[C@@H]1O` gave an inhibition of 65%.

The target is the same in another assay. In words: Compound was tested for inhibition of Human acrosin by phosphorylated monosaccharides. The settings on record: concentration not given here. More on the design: concentration or dose not given beside the values. In short, it runs like this: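 Phosphorylated sugars, as barium salts in the D configuration, were tested at 100 mM, limited by solubility; the parent sugars were also run at 100 mM. Each was preincubated 5 min with purified human α-acrosin before adding BAEE or BAPA. The spectrophotometric 253 nm assay measured % inhibition relative to a no-inhibitor control.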
For the compound `O=C[C@H](O)[C@@H](O)[C@@H](O)[C@H](O)CO`, the inhibition came to 0%.
In turn, `O=C(CO)[C@@H](O)[C@H](O)[C@H](O)CO` gave an inhibition of 46%.
Still for that read-out and setting: in the case of `O=P(O)(O)OC[C@H]1OC(O)(COP(=O)(O)O)[C@@H](O)[C@@H]1O` (some centres undefined) it was 18%.
`O=P(O)(O)OC[C@@]1(O)O[C@H](CO)[C@@H](O)[C@@H]1O` returned an inhibition of 9%.
Compound `O=P(O)(O)OC[C@H]1O[C@](O)(CO)[C@@H](O)[C@@H]1O` returned an inhibition of 7%.
The compound `O=P(O)(O)OC[C@H]1OC(O)[C@H](O)[C@@H](O)[C@H]1O` (some centres undefined) gave an inhibition of 10%.
Same read-out and setting: in the case of `O=P(O)(O)OC[C@H]1O[C@H](O)[C@H](O)[C@@H]1O` it was 15%; in that of `OC[C@H]1O[C@H](O)[C@H](O)[C@@H]1O`, 45%; in that of `O=P(O)(O)OC1O[C@H](CO)[C@H](O)[C@H](O)[C@H]1O` (some centres undefined), 3%.

The target is the same in the next assay. In words: Compound was tested for inhibition of Human acrosin by ketohexoses. Particulars: concentration not given here. The gist of the method: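 Purified human α-acrosin from acetic acid extracts of frozen sperm, run through Sephadex G-150 and CM-cellulose. Sugars at 200 mM were preincubated with the enzyme for 5 min at ambient temperature in 50 mM sodium phosphate, pH 7.5. Reaction started with 5×10^-5 M BAEE or 3×10^-4 M BAPA; hydrolysis followed at 253 nm. Percent inhibition versus inhibitor-free control, mean ± SE of 3–6 determinations.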
`O=C(CO)[C@@H](O)[C@H](O)[C@H](O)CO` registered an inhibition of 66%.
In turn, `O=P(O)(O)OC[C@H]1O[C@](O)(CO)[C@@H](O)[C@@H]1O` returned an inhibition of 32%.
The compound `O=C(CO)C(O)C(O)C(O)CO` (centres undefined) returned an inhibition of 18%.
Still for that read-out and setting: the value for `OCC1(O)OCC(O)C(O)C1O` (centres undefined) was 58%.

For the next assay the target is unchanged. In words: Compound was tested for inhibition of Human acrosin by aldoses.
Conditions: not given
The gist of the method: (§2)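 Homologous aldoses or ketoses of different carbon chain lengths were each tested at 100 mM against purified human α-acrosin. The enzyme was preincubated with sugar for 5 min at ambient temperature, pH 7.5, with 3×10^-4 M BAPA as substrate and hydrolysis read spectrophotometrically at 253 nm. Results are % inhibition of control activity, as mean ± SE with n given.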
Compound `OC1OC[C@@H](O)[C@@H](O)[C@@H]1O` (some centres undefined) came in with an inhibition of 36%.
Same read-out and setting: in the case of `O=CC(O)C(O)CO` (centres undefined) it was 40%; in that of `OC[C@H]1OC(O)[C@@H](O)[C@@H](O)[C@@H]1O` (some centres undefined), 48%.

Another assay has the same target. In words: Compound was tested for inhibition of Human acrosin by polyols. The settings on record: concentration not given here.
Consider `OC[C@@H](O)[C@@H](O)[C@H](O)[C@H](O)CO`, for which the inhibition came to 29%.
For the compound `O[C@H]1[C@H](O)[C@@H](O)[C@H](O)[C@@H](O)[C@H]1O`, the inhibition was 30%.
Take `OC[C@@H](O)[C@@H](O)[C@H](O)[C@@H](O)CO`: the inhibition was found to be 38%.
Still for that read-out and setting: in the case of `OCC(O)CO` it was 28%.

The next assay has the same target. In words: Compound was tested for inhibition of Human acrosin by ketoses. Particulars: concentration not given here. The gist of the method: as §2
For the compound `O=C(CO)[C@@H](O)[C@H](O)[C@H](O)CO`, the inhibition was determined as 47%.
For `O=C(CO)CO`, the inhibition was 15%.
Same read-out and setting: in the case of `O=C(CO)C(O)C(O)CO` (centres undefined) it was 38%; in that of `OC[C@H]1OC(O)(CO)[C@@H](O)[C@@H](O)[C@@H]1O` (some centres undefined), 41%.

Broadly, the inhibition is the share of the control response that was lost under treatment.
